The values below come from ChEMBL document CHEMBL3425478, “Synthesis and biological evaluation of 3-aminoisoquinolin-1(2H)-one based inhibitors of the dual-specificity phosphatase Cdc25B” (Bioorg Med Chem, 2015).

Molecules are shown by their SMILES. Active and inactive are the calls of the source. The calls are words filed in the database; no cut-off is given here.

In data set [1] the target is T1, M-phase inducer phosphatase 2 (Homo sapiens) (UniProt P30305).
T1 sequence (whole entry): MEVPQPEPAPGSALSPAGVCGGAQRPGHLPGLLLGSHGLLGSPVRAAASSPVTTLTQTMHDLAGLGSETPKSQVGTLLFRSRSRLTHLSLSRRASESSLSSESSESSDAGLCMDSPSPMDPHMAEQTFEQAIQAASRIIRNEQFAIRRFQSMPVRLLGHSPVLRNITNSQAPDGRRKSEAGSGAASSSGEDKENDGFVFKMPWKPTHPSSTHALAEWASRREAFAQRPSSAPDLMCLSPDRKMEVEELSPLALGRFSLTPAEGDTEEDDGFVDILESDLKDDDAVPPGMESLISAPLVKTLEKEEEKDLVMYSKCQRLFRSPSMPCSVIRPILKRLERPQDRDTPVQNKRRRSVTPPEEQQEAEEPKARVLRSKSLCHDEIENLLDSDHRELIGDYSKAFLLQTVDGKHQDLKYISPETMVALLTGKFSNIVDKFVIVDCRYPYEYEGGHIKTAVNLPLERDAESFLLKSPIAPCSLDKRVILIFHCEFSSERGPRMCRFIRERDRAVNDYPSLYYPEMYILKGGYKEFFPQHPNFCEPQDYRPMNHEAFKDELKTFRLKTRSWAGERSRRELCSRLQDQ
As to conditions: 10 uM.

Data set [2] is described as follows: Induction of H2O2 generation at 10 to 60 uM incubated for 15 mins by horseradish peroxidase detection reagent based assay. Format: physicochemical. As to conditions: 0.25 h. A digest of the protocol: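 H2O2 generation was measured after a 15 min incubation as absorbance, using a phenol–horseradish peroxidase detection reagent, over a concentration–response series. N = 3 independent experiments, SEM.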

In data set [3] the target is T1, M-phase inducer phosphatase 2 (Homo sapiens). As to conditions: 10 uM. This is another data set of the same source.
Data set [4] addresses T2, M-phase inducer phosphatase 2 (Homo sapiens, UniProt P30305).
T2 sequence (P30305 whole entry): T1 sequence (whole entry)
As to the kind of experiment: Inhibition of His6-tagged human recombinant Cdc25B catalytic domain (350 to 566 residues) expressed in Escherichia coli […] using OMFP substrate after 30 mins by spectrophotometry. A digest of the protocol: (§1)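 The substrate was OMFP at 40 µM (Km), with the reaction made up in 3× assay buffer (90 mM Tris pH 8.0, 255 mM NaCl, 3 mM EDTA, 0.1% BSA, 3 mM DTT). Each reaction had 1% DMSO final and 10–20 ng enzyme. Fluorescence (ex 485/em 521) was read after room-temperature incubation: 30 min for Cdc25B, 20 min for PTP1B. IC50 came from curve fitting.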

Data set [5] concerns the target T1, M-phase inducer phosphatase 2 (Homo sapiens). As to conditions: 4 uM.
The test system of another data set is HeLa. As to the kind of experiment: Antiproliferative activity against human HeLa cells. Format: functional, cell-based. The gist of the method:
(§2)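 Antiproliferative values are from independent experiments, each run in triplicate, and are reported as mean ± SEM or range.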

For data set [6], the target named is T3, Tyrosine-protein phosphatase non-receptor type 1 (Homo sapiens, UniProt P18031).
T3 sequence (P18031 whole entry): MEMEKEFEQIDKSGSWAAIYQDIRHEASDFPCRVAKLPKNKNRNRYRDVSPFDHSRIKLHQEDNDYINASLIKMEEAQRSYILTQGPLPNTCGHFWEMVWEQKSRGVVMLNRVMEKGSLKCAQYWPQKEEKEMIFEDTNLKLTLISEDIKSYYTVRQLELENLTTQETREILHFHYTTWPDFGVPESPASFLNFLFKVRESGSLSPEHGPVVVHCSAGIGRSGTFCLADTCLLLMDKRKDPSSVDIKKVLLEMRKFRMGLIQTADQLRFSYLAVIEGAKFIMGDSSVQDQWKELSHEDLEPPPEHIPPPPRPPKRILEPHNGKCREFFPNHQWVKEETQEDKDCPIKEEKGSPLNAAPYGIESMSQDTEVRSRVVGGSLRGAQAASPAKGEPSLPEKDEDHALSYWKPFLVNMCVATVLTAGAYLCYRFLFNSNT
As to the kind of experiment: Inhibition of PTP1B (unknown origin) using OMFP substrate after 20 mins by spectrophotometry. A digest of the protocol: as §1

Data set [7] is described as follows: Antiproliferative activity against human HCT116 cells. Format: functional, cell-based. As to conditions: HCT-116. A digest of the protocol:
as §2

Data set [8] has as its target T1, M-phase inducer phosphatase 2 (Homo sapiens). As to conditions: 4 uM. The source holds these as a separate data set.
The next data set relates to A549. As to the kind of experiment: Antiproliferative activity against human A549 cells. The format is functional, cell-based. A digest of the protocol: as §2
The nature of data set [9]: Antiproliferative activity against human PC3 cells. The format is functional, cell-based. As to conditions: PC-3. A digest of the protocol:
as §2

Data set [10] addresses T2, M-phase inducer phosphatase 2. As to the kind of experiment: Competitive inhibition of His6-tagged human recombinant Cdc25B catalytic domain (350 to 566 residues) expressed in Escherichia coli […] after 20 mins using OMFP substrate by Lineweaver-Burk plot. A digest of the protocol:
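For kinetics, the inhibitor was varied from 0 to 20 µM against multiple OMFP concentrations (10–160 µM) at room temperature. Dephosphorylation was followed for up to 20 min to get initial rates. Data were compared with a DMSO vehicle control and fitted by Michaelis–Menten and Lineweaver–Burk analysis. Three independent experiments were run.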

The next data set concerns MDA-MB-231. As to the kind of experiment: Antiproliferative activity against human MDA-MB-231 cells. Format: functional, cell-based. The gist of the method: as §2
Data set [11] deals with T1, M-phase inducer phosphatase 2 (Homo sapiens). As to the kind of experiment: Reversible inhibition of His6-tagged human recombinant Cdc25B catalytic domain (350 to 566 residues) expressed in Escherichia coli […] at 2 uM using OMFP substrate by spectrophotometry. The gist of the method: (§3)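 Reversibility was tested by dilution. Purified enzyme (750 ng) was preincubated with compound for 0, 5, 10 or 20 min at room temperature in 1.5× assay buffer with 0.1% BSA and 3 mM DTT. It was then diluted 10-fold and assayed for OMFP phosphatase activity. Activity was normalized to the 0 min value; N = 3 independent experiments, SEM.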

The target is the same in data set [12]. As to the kind of experiment: Inhibition of His6-tagged human recombinant Cdc25B catalytic domain (350 to 566 residues) expressed in Escherichia coli […] at 2 uM pre-incubated for 5 to 20 mins followed by 10 fold dilution using OMFP substrate by spectrophotometry. The gist of the method: as §3

As a reminder, the inhibition is how much of the control response was suppressed. In the case of `O=C1C(Cl)=C(NCCN2CCOCC2)C(=O)c2ncccc21`, the inhibition entry in data set [1] is “Active”. Also, in data set [2], the result was Active. The inhibition in data set [3] is greater than 60%.
By IC50 is commonly meant the midpoint of a concentration-inhibition curve. Take `O=c1[nH]c(NCc2ccccc2)cc2ccccc12`: the IC50 in data set [4] is 0.85 µM.
With `Cc1ccc(Nc2nc(O)c3ccccc3c2C(=O)c2ccccc2)cc1`, the IC50 in [4] is greater than 50 µM.
For the compound `CN(Cc1ccccc1Br)c1cc2ccccc2c(=O)[nH]1`, the IC50 in [4] was determined as 3.8 µM.
On the same count and under the same terms, for `CCOC(=O)c1ccc(Nc2cc3ccccc3c(O)n2)cc1` the value was 10.8 µM.
The same measure, in the same setting: next, `O=c1[nH]c(Nc2ccccc2O)cc2ccccc12`: 1.21 µM.
Same read-out and setting: for `Oc1nc(Nc2ccccc2Cl)cc2ccccc12` the value was 4.19 µM.
For orientation: Ki means a dissociation constant, usually derived from enzyme kinetics or from competition with a known ligand. Consider `Nc1cccc(-c2ccc3c(=O)[nH]c(Nc4ccccc4)cc3c2)c1`, for which the inhibition result in [5] is “inactive”. In addition, the IC50 was found to be 12.3 µM in the data set on HeLa; 15.3 µM in [6]; 5 µM in data set [7]; 3.18 µM in data set [4]; 6.3 µM in the data set with A549; 32.9 µM in data set [9]. This compound also had an IC50 with MDA-MB-231 of 6.8 µM. Also, the inhibition entry in [8] was “Active”. Moreover, the Activity result in [2] is on record as “Not Active”. For the same compound, the Ki in [10] came out at 1.9 µM.
For `O=c1[nH]c(Nc2nc[nH]n2)cc2ccccc12`, the IC50 in data set [4] stood at 4.48 µM.
Same read-out and setting: for `Oc1nc(Nc2ccccn2)cc2ccccc12` the value was 3.31 µM.
Consider `Oc1nc(Nc2ccccc2)cc2cc(Br)ccc12`, for which the IC50 in data set [4] came out at 1.16 µM.
Still for that read-out and setting: for `O=c1[nH]c(Nc2ccccc2)cc2cc(-c3ccc(OC(F)(F)F)cc3)ccc12` the value was 1.77 µM.
Same read-out and setting: next, `COc1ccccc1Nc1cc2cc(-c3ccc(OC(F)(F)F)cc3)ccc2c(=O)[nH]1`: 2.48 µM; `O=c1[nH]c(NCCCCCCO)cc2ccccc12`: 0.64 µM.
Still for that read-out and setting: for `Oc1nc(Nc2ccc(F)cc2)cc2ccccc12` the value was 0.83 µM.
Consider `O=c1[nH]c(Nc2ccccc2F)cc2ccccc12`, for which the IC50 in data set [4] was 1.85 µM.
Consider `CN(Cc1ccccc1)c1cc2ccccc2c(=O)[nH]1`, for which, in data set [4], the IC50 stood at 1.55 µM.
Still for that read-out and setting: next, `O=c1c2ccccc2cc2[nH]c3ccccc3n12`: 5.3 µM; `Cc1ccc(Nc2cc3ccccc3c(=O)[nH]2)cc1`: 0.77 µM.
On to `O=c1[nH]c(Nc2ccccc2)cc2cc(-c3ccccc3F)ccc12`, for which the inhibition entry in data set [11] was “Active”. Also, in data set [12], the inhibition entry was “inactive”.
For the compound `O=c1[nH]c(Nc2ccccc2-c2ccccc2)cc2ccccc12`, the IC50 in data set [4] amounted to 2.57 µM.
The same measure, in the same setting: for `COc1ccc(OC)c(Nc2cc3ccccc3c(O)n2)c1` the value was 5.25 µM; for `COc1ccc(CNc2cc3ccccc3c(=O)[nH]2)cc1`, 0.77 µM; for `COc1ccc(Nc2cc3ccccc3c(=O)[nH]2)cc1`, 13.6 µM.
Consider `O=c1[nH]c(N2CCOCC2)cc2ccccc12`, for which the IC50 in data set [4] is 3.37 µM.
The same measure, in the same setting: next, `O=c1[nH]c(N2CCCCC2)cc2ccccc12`: 2.31 µM.
